# Calls of active or inactive are those of the source. The rule behind the calls is not given here.
# Assays:
# [1] = Tmax in male Beagle dog at 1 mg/kg,iv measured upto 24 hrs; format: ADME, organism-based, Canis lupus familiaris; conditions: in vivo
# 4T1 [2] = assay: Synergistic antitumor activity against mouse 4T1 cells xenografted with BALB/c mouse assessed as decrease in lung metastasis at 10 mg/kg,iv administrated in combination with doxorubicin once per week for 4 weeks; format: functional, organism-based
# [3] = Volume of distribution at steady state in male Beagle dog at 2 mg/kg,iv measured upto 24 hrs; format: ADME, organism-based, Canis lupus familiaris; conditions: in vivo, read-out: Vdss
# [4] = Chronic toxicity in male Beagle dog at 3 to 18 mg/kg,iv administered once per week for 30 days; format: organism-based, Canis lupus familiaris; conditions: in vivo, 720 h, dose 3-18 mg/kg, time 30 day
# Procedure, shortened: (§1)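 Long-term toxicity: rats given iv 2, 4 or 8 mg/kg and dogs 3, 6 or 18 mg/kg once weekly over 30 days; toxicokinetics recorded; highest non-severely toxic dose determined by sex.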
# [5] = Volume of distribution at steady state in male rat at 4 mg/kg,iv measured upto 24 hrs; format: ADME, organism-based; conditions: in vivo, read-out: Vdss
# OVCAR-3 = assay: Antiproliferative activity against human OVCAR-3 cells assessed inhibition of cell growth incubated for 72 hrs by SRB assay; format: functional, cell-based; conditions: OVCAR-3, 72 h
# [6] = MRT (0 to infinity) in female Beagle dog at 4 mg/kg,iv measured upto 24 hrs; format: ADME, organism-based, Canis lupus familiaris; conditions: in vivo
# [7] = Drug distribution in rat kidney at 4 mg/kg,iv measured by 0.25 hrs; format: ADME, organism-based; conditions: in vivo
# Procedure, shortened: (§2)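 Rats received 4 mg/kg iv. Parent drug and released docetaxel were assayed in tissues and plasma from the first sampling at 0.25 h to 24 h. The lower limit of quantitation was 200 ng/g.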
# [8] = MRT (0 to infinity) in female rat at 2 mg/kg,iv measured upto 24 hrs; format: ADME, organism-based; conditions: in vivo
# [9] = Toxicity in BALB/c mouse xenografted with human HCT-116 cells assessed as body weight loss at 10 mg/kg,iv administrated once per week for 3 weeks; format: organism-based; conditions: in vivo, 504 h
# [10] = Half life in mouse plasma implanted with mouse 4T1 cells at 10 mg/kg,iv measured upto 72 hrs; format: ADME, organism-based
# [11] = Cmax in male rat at 2 mg/kg,iv measured upto 24 hrs; format: ADME, organism-based; set-up: time < 24 hrs, dose 2 mg/kg, route iv; conditions: in vivo
# Procedure, shortened: (§3)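 Rats were given a single iv injection at 2, 4 or 8 mg/kg. Plasma parent drug and released docetaxel were followed over time. Cmax, Tmax, AUC, MRT, t1/2, CL and Vss were reported for males, females and all animals combined.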
# [12] = Toxicity in Beagle dog assessed as decrease in body temperature at 1 to 4 mg/kg,iv; format: organism-based, Canis lupus familiaris; conditions: in vivo, dose 1-4 mg/kg
# 4T1 [13] = assay: Antitumor activity against mouse 4T1 cells xenografted with BALB/c mouse assessed as reduction lung metastatic nodules at 5 to 20 mg/kg,iv administrated once per week for 4 weeks; format: functional, organism-based; conditions: dose 5-20 mg/kg
# Procedure, shortened: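 4T1 cells injected into the mammary fat pad of BALB/c mice; iv saline vehicle or 5, 10 or 20 mg/kg once weekly for 4 weeks; body weight, tumour volume, tumour weight, lung metastatic nodule count and metastasis score recorded; n = 10, mean ± SEM, ANOVA and Student's t test.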
# [14] = Drug distribution in rat adrenal gland at 4 mg/kg,iv measured by 0.25 hrs; format: ADME, organism-based; conditions: in vivo; procedure, shortened: as §2
# [15] = Tmax in male Beagle dog at 2 mg/kg,iv measured upto 24 hrs; format: ADME, organism-based, Canis lupus familiaris; conditions: in vivo
# [16] = Clearance in female Beagle dog at 2 mg/kg,iv measured upto 24 hrs; format: ADME, organism-based, Canis lupus familiaris; conditions: in vivo
# Procedure, shortened: (§4)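 Beagle dogs were given a single iv infusion at 1, 2 or 4 mg/kg. Plasma parent drug and released docetaxel were followed over time. Cmax, Tmax, AUC, MRT, t1/2, CL and Vss were reported by sex and for all dogs combined.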
# 4T1 [17] = assay: Antitumor activity against mouse 4T1 cells implanted in BALB/c mouse assessed as increase in tumor NOD1 expression level at 5 to 20 mg/kg,iv administrated once per week for 4 weeks by western blot assay; format: functional, organism-based; conditions: dose 5-20 mg/kg
# Procedure, shortened: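 4T1 fat-pad model in BALB/c mice, iv once weekly for 4 weeks; MMP9, MMP2 and NOD1 in spleen, lung and tumour by western blot, β-actin loading control; bands averaged over five mice per group, representative of two independent experiments.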
# [18] = AUC (0-infinity) in male Beagle dog at 1 mg/kg,iv measured upto 24 hrs; format: ADME, organism-based, Canis lupus familiaris; set-up: dose 1 mg/kg, time < 24 hrs, route iv; conditions: in vivo
# Procedure, shortened: (§5)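 Single iv dose: rats 2, 4 or 8 mg/kg by intravenous injection; Beagle dogs 1, 2 or 4 mg/kg by intravenous infusion. Plasma concentration–time data were analysed by sex and pooled. Reported parameters: Cmax, Tmax, AUC0−t, AUC0−∞, MRT0−∞, t1/2, CL, Vss, given as mean ± SD.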
# [19] = Cmax in female rat at 4 mg/kg,iv measured upto 24 hrs; format: ADME, organism-based; set-up: time < 24 hrs, dose 4 mg/kg, route iv; conditions: in vivo; procedure, shortened: as §3
# [20] = AUC (0-infinity) in male Beagle dog at 2 mg/kg,iv measured upto 24 hrs; format: ADME, organism-based, Canis lupus familiaris; set-up: time < 24 hrs, dose 2 mg/kg, route iv; conditions: in vivo; procedure, shortened: as §5
# [21] = AUC (0-infinity) in female Beagle dog at 1 mg/kg,iv measured upto 24 hrs; format: ADME, organism-based, Canis lupus familiaris; set-up: dose 1 mg/kg, time < 24 hrs, route iv; conditions: in vivo; procedure, shortened: as §5
# [22] = AUC (0-t) in female rat at 2 mg/kg,iv measured upto 24 hrs; format: ADME, organism-based; set-up: time < 24 hrs, dose 2 mg/kg, route iv; conditions: in vivo; procedure, shortened: as §5
# [23] = Chronic toxicity in male Sprague-Dawley rat at 2 to 8 mg/kg,iv administered once per week for 30 days; format: organism-based; conditions: in vivo, 720 h, dose 2-8 mg/kg, time 30 day; procedure, shortened: as §1
# [24] = Volume of distribution at steady state in rat at 2 mg/kg,iv measured upto 24 hrs; format: ADME, organism-based; conditions: in vivo, read-out: Vdss
# [25] = Toxicity in Beagle dog assessed as effect on electrocardiogram index at 1 to 4 mg/kg,iv; format: organism-based, Canis lupus familiaris; conditions: in vivo, dose 1-4 mg/kg
# 4T1 [26] = assay: Antitumor activity against mouse 4T1 cells implanted in BALB/c mouse assessed as decrease in serum IL-6 level at 20 mg/kg,iv administrated once per week for 4 weeks by ELISA; format: functional, organism-based
# Procedure, shortened: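 4T1 fat-pad model in BALB/c mice, iv 5–20 mg/kg once weekly for 4 weeks, with vehicle and naive groups; serum MMP9, TIMP-1, IL-6 and S100A9 measured by mouse ELISA kits.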
# COLO 205 = assay: Antiproliferative activity against human COLO 205 cells assessed inhibition of cell growth incubated for 72 hrs by SRB assay; format: functional, cell-based; conditions: COLO 205, 72 h
# [27] = Cmax in Beagle dog at 2 mg/kg,iv measured upto 24 hrs; format: ADME, organism-based, Canis lupus familiaris; set-up: dose 2 mg/kg, time < 24 hrs, route iv; conditions: in vivo; procedure, shortened: as §4
# [28] = AUC (0-infinity) in male rat at 2 mg/kg,iv measured upto 24 hrs; format: ADME, organism-based; set-up: dose 2 mg/kg, time < 24 hrs, route iv; conditions: in vivo; procedure, shortened: as §5
# [29] = Toxicity in male Sprague-Dawley rat assessed as testicular atrophy at 2 to 8 mg/kg,iv measured upto 24 hrs; format: organism-based; conditions: in vivo, dose 2-8 mg/kg
# BT-474 = assay: Antiproliferative activity against human BT-474 cells assessed inhibition of cell growth incubated for 72 hrs by SRB assay; format: functional, cell-based; conditions: BT-474, 72 h
# [30] = Toxicity in BALB/c mouse xenografted with human MDA-MB-231 cells assessed as side effects at 10 mg/kg,iv administrated once per week for 3 weeks; format: organism-based; conditions: in vivo, 504 h
# 4T1 [31] = assay: Antitumor activity against mouse 4T1 cells xenografted with BALB/c mouse assessed as reduction lung metastatic nodules at 5.7 mg/kg,iv administrated once per week for 4 weeks; format: functional, organism-based
# Procedure, shortened: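 4T1 cells injected into mammary fat pads of BALB/c mice. Dosing iv once per week for 4 weeks, saline vehicle; single-agent arms were given alone or with the peptide component (5b or 6). Endpoints were body weight, tumour volume, tumour weight, lung metastatic nodule count and lung metastasis score. Mean ± SEM, n = 10; ANOVA and Student's t test.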
structure (smiles),measurement,setting,value
CC(=O)O[C@@]12CO[C@@H]1C[C@H](O)[C@@]1(C)C(=O)[C@H](O)C3=C(C)[C@@H](OC(=O)[C@H](OC(=O)CCC(=O)NCCCC[C@H](NC(=O)CC[C@@H](NC(=O)[C@H](C)NC(=O)/C=C/c4ccc(F)cc4Cl)C(N)=O)C(=O)O)[C@@H](NC(=O)OC(C)(C)C)c4ccccc4)C[C@@](O)([C@@H](OC(=O)c4ccccc4)[C@H]21)C3(C)C,Tmax,[1],30 min
same,Activity,4T1 [2],Active
same,Vd,[3],0.09 L/kg
same,Activity,[4],Non-Toxic
same,Vd,[5],0.073 L/kg
same,IC50,OVCAR-3,16.3 nM
same,MRT inf,[6],26 min
same,Drug uptake,[7],Active
same,MRT inf,[8],8.64 min
same,Activity,[9],Non-Toxic
same,half-life,[10],41.4 min
same,Cmax,[11],15800 ng/mL
same,Activity,[12],Toxic
same,Activity,4T1 [13],Active
same,Drug uptake,[14],Active
same,Tmax,[15],30 min
same,clearance,[16],5.04 mL/min/kg
same,Activity,4T1 [17],inactive
same,AUC(0-inf),[18],1630 ng·h/mL
same,Cmax,[19],30500 ng/mL
same,AUC(0-inf),[20],4890 ng·h/mL
same,AUC(0-inf),[21],1640 ng·h/mL
same,AUC(0-t) at 24 h,[22],4320 ng·h/mL
same,Activity,[23],Toxic
same,Vd,[24],0.071 L/kg
same,Activity,[25],Non-Toxic
same,Activity,4T1 [26],Active
same,IC50,COLO 205,16.3 nM
same,Cmax,[27],12700 ng/mL
same,AUC(0-inf),[28],6120 ng·h/mL
same,Activity,[29],Toxic
same,IC50,BT-474,16.3 nM
same,Activity,[30],Non-Toxic
CC(=O)O[C@@]12CO[C@@H]1C[C@H](O)[C@@]1(C)C(=O)[C@H](O)C3=C(C)[C@@H](OC(=O)[C@H](O)[C@@H](NC(=O)OC(C)(C)C)c4ccccc4)C[C@@](O)([C@@H](OC(=O)c4ccccc4)[C@H]21)C3(C)C [DOCETAXEL ANHYDROUS],Activity,4T1 [31],inactive

# — ChEMBL document CHEMBL5252546, “Salutaxel, a Conjugate of Docetaxel and a Muramyl Dipeptide (MDP) Analogue, Acts as Multifunctional Prodrug That Inhibits Tumor Growth and Metastasis” (J Med Chem, 2018)
